Compound activity deposited in PubChem BioAssay by several laboratories.
Rows were chosen to be rich in hits. Some 2.3% of all compounds tested hit in one or more screens of this group.
E coli WT exp: blocks growth of wild type E. coli BW25113 | growth inhibition, % at 100 µM | OD600 absorbance | actives 0.15% (n = 98,000);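 active = growth inhibition above about 50% at one test dose, limit read from the data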;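 also: growth measured after 20 h incubation at 37 °C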
Mac1 fbg inh: blocks human CD11b/CD18 adhesion to fibrinogen | P05107+P11215 | K562 CD11b/CD18 adhesion to fibrinogen, ATPlite luminescence; Mn2+ added to activate the integrin | inhibition, % at 10 µM | actives 0.54% (n = 93,000);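 active = primary inhibition of 50% or more at 10 µM, then 40% or more on retest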
Target sequence (P05107 whole entry, looked up, other chains not shown): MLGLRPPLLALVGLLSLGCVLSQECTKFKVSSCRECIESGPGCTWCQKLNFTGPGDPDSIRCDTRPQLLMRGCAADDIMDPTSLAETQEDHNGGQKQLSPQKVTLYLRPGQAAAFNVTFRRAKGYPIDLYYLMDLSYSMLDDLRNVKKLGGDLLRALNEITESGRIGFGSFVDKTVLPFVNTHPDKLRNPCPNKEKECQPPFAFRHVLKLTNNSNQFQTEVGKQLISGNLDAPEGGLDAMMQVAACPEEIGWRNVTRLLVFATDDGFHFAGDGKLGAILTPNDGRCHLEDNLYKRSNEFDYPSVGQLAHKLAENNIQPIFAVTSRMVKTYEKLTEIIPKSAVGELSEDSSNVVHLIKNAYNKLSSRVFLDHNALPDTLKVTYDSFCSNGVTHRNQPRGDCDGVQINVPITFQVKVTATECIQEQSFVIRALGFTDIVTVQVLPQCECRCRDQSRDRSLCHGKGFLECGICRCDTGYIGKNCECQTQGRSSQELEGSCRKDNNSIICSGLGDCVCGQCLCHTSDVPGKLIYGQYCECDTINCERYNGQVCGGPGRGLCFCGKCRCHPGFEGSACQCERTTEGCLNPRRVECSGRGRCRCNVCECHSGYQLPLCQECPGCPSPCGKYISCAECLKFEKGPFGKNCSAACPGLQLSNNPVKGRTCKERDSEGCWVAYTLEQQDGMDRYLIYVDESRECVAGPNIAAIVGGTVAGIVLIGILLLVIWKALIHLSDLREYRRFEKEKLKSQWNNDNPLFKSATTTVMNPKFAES
CD11b adhes enh: increases human CD11b/CD18 adhesion to fibrinogen; P05107+P11215; K562 CD11b/CD18 adhesion to fibrinogen, ATPlite luminescence; activation, % at 10 µM; actives 0.07% (n = 93,000); AID 1499;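 active = 10 µM primary screen giving 50% or more activity, confirmed by 40% or more on retest at that dose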
Pyk2 oligo antag: blocks oligomerization of human Pyk2 in cells. Q14289. Q293 cells, Pyk2 FERM NanoBiT luminescence; hits give low values. z-score (the deposit names both 25 µM and 10 µM). actives 0.83% (n = 99,000). AID 1347419;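 active = Z-score of -3 or lower, scaled per plate to the spread of control and sample wells; inactive = z-score above -3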;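 also: negative z-score means lost luminescence so less FERM oligomerization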
tolC growth inh: E. coli tolC mutant growth inhibition; actives 2.2% (n = 65,000); E. coli BW25113 tolC mutant growth, OD615; growth inhibition, % at 10 µM (by protocol);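 active = growth inhibition at or above a cutoff equal to the mean over every tested compound plus 3 SD, cut at about 60% in these data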;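 also: growth measured after 20 h incubation at 37 °C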
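test system = E. coli BW25113 ΔtolC::kan bacteria | medium = LB with kanamycin 50 µg/mL | signal = OD at 615 nm | schedule = 37 °C, 20 h exposure | evaluation = % inhibition of E. coli growth | compound dosing = one dose of 10 µM final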
A number is an active result; 0 = inactive; - = not tested or not shown.

SMILES	E coli WT exp	Mac1 fbg inh	CD11b adhes enh	Pyk2 oligo antag	tolC growth inh
COc1ccc(Cl)cc1N(C)C(=O)CCc1nc(-c2ccc(C)cc2)no1	0	0	0	0	90
Nc1c(C(=O)NCc2ccc3c(c2)OCO3)c2nc3ccccc3nc2n1CCCN1CCOCC1	0	0	0	0	95
Cc1nn(Cc2ccc(C(=O)N3c4ccc(F)cc4CCC3C)o2)c(C)c1Br (stereo unspecified)	0	0	0	0	96
CCOC(=O)Cc1csc(SCc2nc3sc4c(c3c(=O)[nH]2)CCC4)n1	0	0	0	0	-
COCCN1Cc2cccc(C(=O)NC(C)c3cccs3)c2C1=O (stereo unspecified)	0	0	0	0	-
CC(C)=C(C#N)c1nc2ccccc2s1	0	0	0	0	0
O=C(NC1CCCCC1)c1nc2c(nnn2Cc2ccccc2Cl)c(=O)[nH]1	0	-	-	0	76
O=C(Nc1nc2ccccc2n1CCOc1ccccc1)c1ccco1	0	0	0	0	0
CC(=O)Oc1cc2oc(=O)c3c(c2cc1Cl)CCC3	0	0	0	0	0
CN=Cc1c(NC)nc2c(C)cccn2c1=O	0	0	0	0	-
CCOC(=O)c1cnc(-n2cc(C)cn2)nc1Nc1ccccc1OCC	0	-	-	0	67.8
Nc1nc(C2CCCN2S(=O)(=O)c2ccc(Cl)cc2)cs1 (stereo unspecified)	0	0	0	-3.17	0
CCOc1ccc(CC(=O)N2CCN(c3ccc(N4CCOCC4)nn3)CC2)cc1OCC	0	0	0	-	0
CCCCCCn1c(N2CCN(c3ccccc3)CC2)nc2c1c(=O)n(C)c(=O)n2C	0	0	0	0	80
CCOC(=O)C1CCN(C(=O)C2CCN(S(=O)(=O)c3cccc4cccnc34)CC2)CC1	0	0	0	-	0
C=CCn1c(O)c(C2=c3ccccc3=NC2=O)sc1=Nc1ccc(O)cc1	-	-	-	-	100
Cc1ccc(N2C(=O)NC(C(F)(F)F)(C(F)(F)F)C3=C2CC(C)(C)CC3=O)cc1	-	-	-	0	-
O=C(NCc1ccco1)c1cnn2c1NC(c1ccccc1)CC2C(F)(F)F (stereo unspecified)	0	0	0	0	0
COc1ccc(OC)c(S(=O)(=O)N2CCC(C(=O)Nc3cccc(C(F)(F)F)c3)CC2)c1	0	0	0	0	0
COc1cc(OC)cc(C(C(=O)NC2CCCCC2)N(C(=O)c2ccno2)c2ccccc2)c1 (stereo unspecified)	-	-	-	-3.6	-
S=P(c1ccc(N2CCOCC2)cc1N1CCOCC1)(N1CCOCC1)N1CCOCC1	-	0	0	0	0
CCOC(=O)c1nn(-c2ccccc2)c(-c2ccccc2)c1C(=O)c1ccccc1	0	-	-	-3.5	-
Cn1c(=O)c2c(nc(-n3ccnc3)n2Cc2ccc([N+](=O)[O-])cc2)n(C)c1=O	0	0	0	0	-
O=C(Nc1nc2ccccc2n1CCOc1ccc(Cl)cc1)c1ccco1	0	0	0	-	77
O=C(NCc1ccco1)c1cnn2c1NC(c1ccc(Br)cc1)CC2C(F)(F)F (stereo unspecified)	0	0	0	0	67.5
SMILES	E coli WT exp	Mac1 fbg inh	CD11b adhes enh	Pyk2 oligo antag	tolC growth inh
NC(=O)[C@H](Cc1cc2ccccc2s1)NC(=O)[C@@H]1CC2(CC(c3cccc(NC(=O)[C@@H]4CCC(=O)N4)c3)=NO2)CN1C(=O)c1ccccc1 (stereo partly specified)	0	0	0	-	-
CCN(CC)S(=O)(=O)c1ccc2[nH]cc(C(=O)NCCC3=CCCCC3)c(=O)c2c1	0	0	0	0	97.7
CCCCOc1cc(C)nc(NCc2ccccc2)n1	0	0	0	0	66.8
Cn1cccc1C(=O)Nc1nc(-c2ccccn2)cs1	0	0	0	0	90.1
Cc1ccccc1-c1n[nH]c(=S)n1/N=C/c1c(C)nn(-c2ccccc2)c1C	-	0	0	-	-
COc1ccc(OCC(O)Cn2c(=N)n(Cc3ccccc3)c3ccccc32)cc1 (stereo unspecified)	0	0	0	0	66.2
COc1ccc(NC(=O)CCC(=O)Nc2nnc(C(F)(F)F)s2)c(OC)c1	0	0	0	0	-
Cc1cccc(-n2ncc3c(N(C)C4CCCCC4)ncnc32)c1	-	-	-	-	94
Cc1nn(-c2ccccc2)c(Cl)c1/C=C1\SC(=S)NC1=O	0	101	0	0	-
CCOC(=O)c1cnc2ccc(OC)cc2c1Nc1ccc2c(c1)OCCO2	0	0	0	-4	-
O=C(NCCc1c[nH]c2ccccc12)c1cccc(S(=O)(=O)Nc2ccccc2Cl)c1	-	56	0	-	-
COC(=O)c1ccc(/C(O)=C(\C#N)c2nc3ccccc3s2)cc1	0	103	0	0	65
CCOc1ccc(C2C(C(=O)c3ccco3)=C(O)C(=O)N2Cc2cccnc2)cc1 (stereo unspecified)	0	0	0	0	0
O=C(c1cccc(COc2ccc(Cl)cc2Cl)c1)N1CCN(c2ccccn2)CC1	0	0	0	0	86.5
